Results on 13 compounds are retold here after PubChem BioAssay.

Structures are written as SMILES. The source made the active and inactive calls.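 How the source made its calls, unless noted: active means fluorescence slope after compound addition differing from the mean of all screened samples at 99.7% confidence, in either direction; inactive means the rest.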

Test [1] is described as follows: inhibitors of TNFa-induced NFkB p65 translocation, primary screen, imaging, HUVEC, MLSMR starter and 10KST1 sets (AID 438;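 active means inhibition above 20% together with a positive visual image hit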;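 further: compound added about 3h40 before a 20 min TNFalpha stimulation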;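 on inhibition: signal is the nuclear over cytoplasmic p65 intensity ratio per well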). The note with it: HUVEC TNFa-induced p65 nuclear translocation; cell count: measured here: nuclei count (cytotoxicity indicator), at 2.08 µM; inhibition: at 2 µM, stronger effect = higher value, 0% TNFa-plus-vehicle, 100% no-TNFa wells.
Test [2] is described as follows: inhibitors of E-selectin induction by TNFa, primary screen, imaging, HUVEC, immunofluorescence, MLSMR starter and 10KST1 sets (AID 487;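 active means visually confirmed hit in the image check and inhibition above 20%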;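 on inhibition: signal is fraction of cell area covered by stained E-selectin grains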;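 on nuclei count: 100% = median nuclei count of all wells on the same plate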). As to conditions: HUVEC TNFalpha-induced E-selectin immunofluorescence imaging, at 2 µM; inhibition: stronger effect = higher value; nuclei count: measured here: cell number, toxicity.
Test [3] can be described thus: DUSP6 inhibitors restoring Erk phosphorylation by chemical complementation, primary imaging in DUSP6-transfected HeLa (AID 609;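 active means compounds giving at least 50% inhibition in the cell-based MKP-3 phosphatase rescue imaging test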;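 on inhibition: phospho-Erk level distribution per well compared with pooled transfected vehicle control wells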). The note with it: HeLa MKP-3 transfected, phospho-Erk imaging KS statistic, at 10 µM, cells stimulated with TPA for 15 min.
Test [4] has as its target Dual specificity protein phosphatase 6 (Homo sapiens) (UniProt Q16828). The description is as above. As to conditions: HeLa MKP-3 transfected, phospho-Erk imaging KS statistic; at 10 µM; stronger effect = higher value; cells stimulated with TPA for 15 min.
The target of test [5] is Voltage-gated potassium channel subunit beta-2 (Rattus norvegicus) (UniProt P62483). Kind of test: KvBeta enzyme negative modulators, primary screen, biochemical, NADPH fluorescence (AID 622;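 active means fluorescence slope higher than the sample average by over 3 SD, cut at about -0.22 in these data, passing the limit was not always enough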;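 further: slope of raw intensity against log time taken from 70 to 1610 s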). The note with it: recombinant KvBeta, 4-cyanobenzaldehyde reduction, at 10 µM, stronger effect = higher value.
Sequence of Voltage-gated potassium channel subunit beta-2 (Rattus norvegicus) (P62483 whole entry, looked up): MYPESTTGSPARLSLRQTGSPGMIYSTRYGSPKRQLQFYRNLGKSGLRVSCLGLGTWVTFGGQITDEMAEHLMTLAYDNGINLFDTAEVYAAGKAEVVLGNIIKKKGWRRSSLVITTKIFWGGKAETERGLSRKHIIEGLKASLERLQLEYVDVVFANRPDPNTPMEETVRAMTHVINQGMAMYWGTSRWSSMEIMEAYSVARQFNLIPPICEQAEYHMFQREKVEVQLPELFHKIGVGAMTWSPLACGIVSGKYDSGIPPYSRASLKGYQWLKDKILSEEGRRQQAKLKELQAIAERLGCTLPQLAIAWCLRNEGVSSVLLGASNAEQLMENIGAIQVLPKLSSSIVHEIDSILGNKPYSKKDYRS
Test [6] has the same target. Kind of test: KvBeta positive modulators, primary screen, biochemical, NADPH fluorescence (AID 623;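 active means NADPH fluorescence slope more negative than the mean of all samples by about 3 SD, 99.7% confidence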;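 further: fluorescence intensity change per second fitted from 20 to 320 s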). The note with it: Recombinant KvBeta, NADPH fluorescence decrease slope, 10 min; at 10 µM; stronger effect = lower value.
For test [7], the target named is Alpha-2C adrenergic receptor (Homo sapiens) (UniProt P18825). The test can be described thus: modulators of alpha2C/GIRK thallium flux, primary screen, cell-based, HEK293 alpha2C/GIRK1/2 (AID 624).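 Further: slope of fluorescence ratio to pre-addition baseline per second over 15 to 24 s.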 The note with it: thallium flux BTC fluorescence, at 10 µM, actives lie on both sides.
Sequence of Alpha-2C adrenergic receptor (Homo sapiens) (P18825 whole entry, looked up): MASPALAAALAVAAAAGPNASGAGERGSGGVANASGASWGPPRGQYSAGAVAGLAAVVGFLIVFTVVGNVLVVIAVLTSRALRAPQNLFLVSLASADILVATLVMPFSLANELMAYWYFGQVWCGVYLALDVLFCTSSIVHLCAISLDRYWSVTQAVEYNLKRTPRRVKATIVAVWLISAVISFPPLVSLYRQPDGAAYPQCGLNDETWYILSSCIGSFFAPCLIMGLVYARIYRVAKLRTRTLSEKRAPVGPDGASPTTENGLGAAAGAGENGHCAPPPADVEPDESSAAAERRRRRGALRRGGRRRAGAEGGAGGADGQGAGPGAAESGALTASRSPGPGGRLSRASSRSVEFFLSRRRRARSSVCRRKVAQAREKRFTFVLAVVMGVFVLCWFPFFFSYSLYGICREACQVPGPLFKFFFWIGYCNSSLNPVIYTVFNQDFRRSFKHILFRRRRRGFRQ
Test [8] is described as follows: inhibitors of larval lipid processing in zebrafish, primary screen, whole organism, PED6 fluorescence, gall bladder and intestine (AID 686;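 active means a full or partial loss of lipid-probe fluorescence in the fish gall bladder, intestine or both, judged by eye; inactive means no fluorescence loss, or compound toxic to the fish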;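 further: larvae 5 to 7 days old with five fish per well; signal comes from phospholipase A2 cleavage of quenched PED6 carried via bile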). The note with it: Zebrafish larvae PED6 lipid processing, fluorescence scoring; screened at 20 µM (by protocol). The method in brief: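 system = live zebrafish larvae aged 5-7 days, whole organism | probe or stimulus = ingested quenched lipid PED6 at 100 nM | doses = 20 µM single dose | timing = overnight exposure | detection = fluorescence microscopy with visual scoring of gall bladder and intestine | read-out = visual per-well fluorescence inhibition score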

The nature of test [9]: inhibitors of Chlamydomonas gravitaxis, primary screen, whole organism, Chlamydomonas reinhardtii, WT vs cilia-less mutant, absorbance, 96-well (AID 463189;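 active means inhibition at or above 50% relative to wild type and mutant plate controls; inactive means inhibition below 50%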;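 further: 0% = wild type cc124 cells in DMSO and 100% = ciliumless bld1 mutant cells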). As to conditions: OD600 absorbance, 2 days, at 10 µM, stronger effect = higher value.
[10] abbreviates: measured here: cell density z-score.
[11] abbreviates: measured here: nuclear c-Myc green intensity z-score.
[12] abbreviates: measured here: nuclear pErk red intensity z-score, stronger effect = higher value.

Sequence of Dual specificity protein phosphatase 6 (Homo sapiens) (Q16828 whole entry, looked up): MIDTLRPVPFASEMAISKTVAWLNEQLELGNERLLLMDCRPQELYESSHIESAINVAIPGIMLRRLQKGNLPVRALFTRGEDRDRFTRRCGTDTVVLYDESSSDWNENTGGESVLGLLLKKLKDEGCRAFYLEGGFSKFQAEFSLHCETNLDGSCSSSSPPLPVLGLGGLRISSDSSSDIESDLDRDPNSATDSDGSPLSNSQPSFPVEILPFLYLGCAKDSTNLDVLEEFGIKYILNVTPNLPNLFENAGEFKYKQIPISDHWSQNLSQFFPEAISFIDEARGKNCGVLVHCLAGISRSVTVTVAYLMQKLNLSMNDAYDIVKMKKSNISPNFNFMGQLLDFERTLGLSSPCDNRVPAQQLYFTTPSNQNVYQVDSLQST

By inhibition is commonly meant the drop in the measured response relative to a control, in per cent. As to `CCOC(=O)c1c(C)n(C)c2ccc(OC)c(NC(=O)CN3CCN(Cc4ccccc4)CC3)c12`, in test [1], the cell count came to 291. For the same compound, the inhibition in test [1] is 0.8% (inactive); in test [2], -14% (inactive); in [4], -6.59% (inactive); in test [9], -10.1% (inactive). In addition, the nuclei count in test [2] amounted to 93.5%. Besides, the figures for the z-score in test [3] (setting [10]), in test [3] (setting [11]) and in test [3] (setting [12]) were -0.908, 0.5 and 1.45, respectively. For the same compound, the fluorescence slope in [5] was -0.431 (inactive). Moreover, the NADPH fluorescence slope in test [6] was -0.000147 (inactive). Further, the slope in test [7] is 0.00677 (inactive). In [8], the outcome was inactive.
Take `CSC1=Nc2sc3c(c2C2=NCCN12)CC(C)(C)OC3`: the cell count in [1] was 540. For the same compound, the inhibition in test [1] is -10.5% (inactive); in test [2], -3.3% (inactive); in test [4], 3.66% (inactive); in test [9], 64.3% (active). In [2], the nuclei count is 176%. The z-score was -0.539 in test [3] (setting [10]), 0.758 in test [3] (setting [11]) and -0.378 in [3] (setting [12]). The fluorescence slope in test [5] is -0.508 (inactive). Further, the NADPH fluorescence slope in test [6] is -4.5e-05 (inactive). Further, the slope in [7] was 0.00474 (inactive). Besides, in [8], the compound was called inactive.
Turning to `CC1(C)Cc2c(sc3nc(SCC#N)n(C4CCCCC4)c(=O)c23)CO1`, the cell count in [1] was 633. The inhibition in [1] was -10.8% (inactive); in [2] it was 51% (inactive); in test [4], 6.04% (inactive); in [9], -8.06% (inactive). The compound further showed a nuclei count in test [2] of 154%. The z-score in [3] (setting [10]) was -1.73; in test [3] (setting [11]), 0.192; in [3] (setting [12]) it was 0.926. For the same compound, in [5], the fluorescence slope is -0.356 (inactive). Also, the NADPH fluorescence slope in test [6] was -4.5e-05 (inactive). In test [7], the slope is 0.0054 (inactive). In test [8], the outcome was inactive.
Consider `COc1ccccc1N1CCN(CCOc2c(OC)cccc2OC)CC1`, for which, in test [1], the cell count amounted to 492. Moreover, the inhibition in test [1] was -10.5% (inactive); in test [2], -105% (inactive); in [4], -3.98% (inactive); in test [9] it was -3.94% (inactive). Besides, the nuclei count in test [2] worked out at 116%. Further, the results for the z-score in [3] (setting [10]), in [3] (setting [11]) and in test [3] (setting [12]) were -1.56, 1.65 and 0.711, respectively. In addition, the fluorescence slope in [5] was -0.469 (inactive). The NADPH fluorescence slope in [6] is -0.000262 (inactive). Besides, the slope in test [7] was 0.00445 (inactive). Besides, the compound was classed as inactive in [8].
Turning to `CCCOc1ccc(C(C)=O)cc1CSCCC#N`, the cell count in [1] worked out at 298. Further, the inhibition in [1] was -26.4% (inactive); in test [2] it was -186% (inactive); in test [4], 7.01% (inactive); in test [9], 17.2% (inactive). The compound also returned a nuclei count in test [2] of 136%. The values for the z-score in [3] (setting [10]), in test [3] (setting [11]) and in test [3] (setting [12]) were -0.222, -1.52 and 0.779, respectively. For the same compound, the fluorescence slope in test [5] is -0.462 (inactive). Also, the NADPH fluorescence slope in test [6] was -0.000379 (inactive). Also, the slope in test [7] is 0.00586 (inactive). The call in test [8] was inactive.
Consider `Cc1cc(Cl)ccc1OCC(=O)OC(C)C(=O)N(C)C` (centres undefined), for which, in test [1], the cell count was determined as 356. The inhibition in [1] is -24% (inactive); in test [2], -194% (inactive); in [4] it was 5.26% (inactive); in [9], 7.97% (inactive). Also, the nuclei count in [2] was 168%. The z-score in test [3] (setting [10]) is 1.09; in test [3] (setting [11]), 0.169; in test [3] (setting [12]), -0.845. Besides, the fluorescence slope in [5] was -0.439 (inactive). In addition, the NADPH fluorescence slope in test [6] is -0.000171 (inactive). Besides, the slope in [7] is 0.00631 (inactive). For the same compound, in test [8], the compound was called inactive.
Consider `O=C(Nc1ccc(Cl)cn1)C1CCCN1S(=O)(=O)c1ccccc1` (centres undefined), for which the cell count in [1] amounted to 365. Besides, the inhibition in test [1] was 4.7% (inactive); in [2] it was -101% (inactive); in [4] it was 11.3% (inactive); in [9] it was -3.35% (inactive). Also, the nuclei count in test [2] is 154%. Moreover, the results for the z-score in test [3] (setting [10]), in test [3] (setting [11]) and in [3] (setting [12]) were 2.19, 0.087 and -0.0829, respectively. Besides, in [5], the fluorescence slope is -0.415 (inactive). For the same compound, the NADPH fluorescence slope in test [6] is -4e-05 (inactive). In addition, in test [7], the slope is 0.00596 (inactive). For the same compound, the compound was classed as inactive in test [8].
On to `CCNc1nc(NC(C)C)nc(N(C#N)C(C)C(=O)N(C)C)n1` (centres undefined), for which, in test [1], the cell count is 330. Also, the inhibition in [1] was -31.8% (inactive); in test [2], -39.6% (inactive); in [4], -12.3% (inactive); in [9], 19.9% (inactive). The nuclei count in [2] amounted to 134%. Moreover, the z-score is -0.102 in test [3] (setting [10]), -1.64 in test [3] (setting [11]) and 0.749 in test [3] (setting [12]). Besides, the fluorescence slope in test [5] is -0.445 (inactive). Further, the NADPH fluorescence slope in test [6] was -0.000124 (inactive). The slope in test [7] is 0.00585 (inactive). In addition, the compound was called inactive in [8].
As to `Cc1cc(C)c(C#N)c(SCC(=O)N2CCN(Cc3ccccc3)CC2)n1`, the cell count in test [1] was found to be 660. Moreover, the inhibition in [1] is -29% (inactive); in test [2] it was -68.1% (inactive); in [4], -7.28% (inactive); in test [9], 8.58% (inactive). Also, the nuclei count in test [2] is 173%. In addition, the z-score in test [3] (setting [10]) is -1.99; in test [3] (setting [11]) it was 0.41; in test [3] (setting [12]) it was 1.64. The fluorescence slope in [5] was -0.419 (inactive). Also, in test [6], the NADPH fluorescence slope was -3.2e-05 (inactive). In test [7], the slope was 0.00644 (inactive). For the same compound, in test [8], the compound was called inactive.
For the compound `CC(C)Cc1nc(NCCN2CCOCC2)c(C#N)c2c1COC(C)(C)C2`, in [1], the cell count worked out at 572. For the same compound, the inhibition in [1] is 2.6% (inactive); in [2] it was -114% (inactive); in test [4], -6.86% (inactive); in test [9], 4.53% (inactive). This compound also returned a nuclei count in test [2] of 192%. Besides, the z-score is -1.39 in [3] (setting [10]), 1.03 in test [3] (setting [11]) and 0.72 in [3] (setting [12]). The fluorescence slope in [5] was -0.302 (inactive). Besides, the NADPH fluorescence slope in [6] was 2.3e-05 (inactive). For the same compound, in test [7], the slope is 0.00502 (inactive). Further, the result in test [8] was inactive.
`c1ccc(N2CCN(c3nc(-c4ccccn4)nc4ccccc34)CC2)cc1`: the cell count in [1] was found to be 493. Besides, the inhibition in [1] was -5.1% (inactive); in test [2], 22.4% (inactive); in test [4] it was -5.26% (inactive); in test [9], 106% (active). Further, in [2], the nuclei count turned out to be 86.2%. The z-score was -1.22 in [3] (setting [10]), 1.7 in [3] (setting [11]) and 1.08 in [3] (setting [12]). The fluorescence slope in [5] was -0.413 (inactive). Moreover, the NADPH fluorescence slope in [6] was -7.9e-05 (inactive). The slope in test [7] is 0.0043 (inactive). Besides, the compound was classed as inactive in [8].
For `O=C(c1ccco1)N1CCN(CCOCCOc2cccc3ccccc23)CC1`, the cell count in [1] stood at 473. Also, the inhibition in test [1] was -5.4% (inactive); in test [2], -81.6% (inactive); in test [4], -2.07% (inactive); in test [9] it was 16.4% (inactive). The same compound gave a nuclei count in test [2] of 121%. For the same compound, the figures for the z-score in test [3] (setting [10]), in [3] (setting [11]) and in [3] (setting [12]) were -1.67, -0.183 and 1.98, respectively. Besides, the fluorescence slope in [5] was -0.504 (inactive). Moreover, in test [6], the NADPH fluorescence slope was -0.000107 (inactive). In addition, the slope in test [7] was 0.00477 (inactive). In [8], the compound was classed as inactive.
Turning to `COc1cc(C2C3C(=O)N(c4ccccc4)C(=O)C3ON2c2ccccc2)ccc1O` (centres undefined), in test [1], the cell count turned out to be 322. Further, the inhibition in test [1] is -4.2% (inactive); in [2] it was -22.7% (inactive); in test [4], 5.42% (inactive); in test [9] it was -1.03% (inactive). The same compound yielded a nuclei count in test [2] of 171%. Also, the z-score in test [3] (setting [10]) is 0.353; in [3] (setting [11]) it was -0.666; in test [3] (setting [12]) it was -0.00927. For the same compound, the fluorescence slope in test [5] was -0.418 (inactive). The NADPH fluorescence slope in test [6] is -0.000156 (inactive). Besides, in test [7], the slope is 0.00862 (inactive). Further, in test [8], the outcome was inactive.
